# Compound activity: PubChem, Sanford-Burnham Center for Chemical Genomics
# CSN inh: inhibitors of human CSN-mediated cullin deneddylation. Q92905. Purified CSN, SCF-Nedd8-OG deneddylation, fluorescence polarization. inhibition, % at 12.5 µM. 0.38% of 360,000 active;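 active means pattern-corrected inhibition above about 35%, with an unprinted fluorescence ratio check between 0.5 and 1.5, limit read from the data, passing the limit was not always enough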;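 further: 0% = enzyme with substrate and 100% = substrate without enzyme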
#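 assay system = purified human Csn5 enzyme expressed in HEK293T cells | amount = 0.24 nM enzyme | buffer or medium = Tris/NaCl/DTT buffer, pH 7.5 | reagent = 10 nM SCFSkp2-Nedd8OG | compound = one concentration, 12.5 µM, 0.25% DMSO | times = 90 min reaction at room temperature | signal = FP | read-out basis = % inhibition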
# STEP inh: STEP (human) phosphatase inhibition | P54829 | recombinant STEP, OMFP fluorogenic substrate, fluorescence | inhibition, % at 20 µM | 0.25% of 360,000 active | AID 588621;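 active means inhibition at 20 µM, scaled per plate between control wells, above about 37%, limit read from the data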;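 further: 0% = DMSO with enzyme and substrate and 100% = substrate only without enzyme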
#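 Test system: STEP tyrosine phosphatase / Reagent: OMFP at 25 µM / Doses: 20 µM, 1% DMSO / Read-out: percent inhibition scaled to no-enzyme and uninhibited-enzyme controls, plate-pattern corrected / Detection: FITC-channel fluorescence of OMFP product / Medium: Bis-Tris buffer pH 6.0, 2.5 mM DTT, 0.005% Tween 20 / Schedule: 20 min at room temperature, dark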
# DNMT1 inh: DNMT1 (human) enzyme inhibition; 0.83% of 360,000 active; AID 588458; inhibition (reported as % activation of signal), % at 10 µM; DNMT1 molecular beacon, Hinp1I cleavage, fluorescence; in the data active means inhibition above about 50%
# SUMO1 PPI mod: SUMO1-SIM interaction modulation; inhibition, % at 20 µM; 0.33% of 360,000 active; SUMO1 binding to a labelled peptide, TR-FRET, 1 h; in the data active means inhibition above about 37%
# Target sequence (P63165 whole entry, looked up): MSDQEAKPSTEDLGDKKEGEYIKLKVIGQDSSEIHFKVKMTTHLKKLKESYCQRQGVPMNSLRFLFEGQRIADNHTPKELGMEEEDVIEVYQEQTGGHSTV
# LMPTP inh: blocks human LMPTP phosphatase | recombinant LMPTP-A, OMFP fluorogenic substrate, fluorescence intensity | P24666 | 0.22% of 360,000 active | inhibition, % at 20 µM;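 active means compounds that cut the enzyme signal by at least half of the control window in the single-dose screen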;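 further: plate controls were DMSO wells with enzyme plus substrate for no effect and substrate without enzyme for full effect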
# Target sequence (P24666 whole entry, looked up): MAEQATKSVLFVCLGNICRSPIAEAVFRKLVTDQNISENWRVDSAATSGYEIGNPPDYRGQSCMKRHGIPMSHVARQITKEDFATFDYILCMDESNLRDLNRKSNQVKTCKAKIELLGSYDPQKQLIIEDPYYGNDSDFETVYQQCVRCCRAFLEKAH
#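 Material: LMPTP-A; amount: 0.625 nM enzyme; doses: single 20 µM dose; times: reaction 50 min, room temperature, dark; technique: fluorescence intensity of OMFP turnover product; benchmarks: no-enzyme and uninhibited controls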
# Scp1 inh: Scp-1 (human) phosphatase inhibition; Q9GZU7; 0.88% of 340,000 active; inhibition, % at 20 µM; Recombinant Scp1, phosphopeptide, malachite green phosphate absorbance;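 active means inhibition above about 50% at 20 µM, limit read from the data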;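 further: plate controls were DMSO wells with enzyme for no effect and wells lacking enzyme for full effect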
# Target sequence (Q9GZU7 76-261 limits assumed): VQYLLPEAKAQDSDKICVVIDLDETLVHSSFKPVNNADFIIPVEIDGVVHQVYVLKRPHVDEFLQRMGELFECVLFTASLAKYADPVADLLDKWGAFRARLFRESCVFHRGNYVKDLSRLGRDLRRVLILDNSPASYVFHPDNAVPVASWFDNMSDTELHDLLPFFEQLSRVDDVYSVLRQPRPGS
#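 Test system – truncated SCP-1 phosphatase (76-261aa) · Reagent – Phosphorylated 17-residue peptide substrate · Incubation – 45 min room-temperature reaction, 5 min colour, 30 min stabiliser · Detection – colorimetric phosphate reagent with accelerator and stabiliser, absorbance at 630 nm · Measure – % inhibition at 20 µM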
# DNMT1 interf DR: shows spectral interference in the DNMT1 beacon assay; molecular beacon fluorescence, spectral interference counter-screen; 200 tested, under 10 active; IC50, µM; AID 602382; shares compounds with DNMT1 inh; call rule not given here
# DNMT1 confirm: confirmation of human DNMT1 inhibitors | inhibition, % at 10 µM | DNMT1 molecular beacon HinP1I cleavage, fluorescence | shares compounds with DNMT1 inh | AID 602385 | 8% of 2,300 active;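 active means average inhibition of at least 30% in the single-concentration confirmation test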
# DNMT1 interf: counter-screen for DNMT1 inhibitors: spectral interference; shares compounds with DNMT1 inh; DNMT1 molecular beacon spectral interference counterscreen, fluorescence 485/520; activation (fluorescence interference), % at 10 µM; 1% of 2,300 active; AID 602387;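 active means activation of at least 30% at 10 µM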;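 further: DNMT1 catalytic domain with a HinP1I cleavage step and a FAM/dabcyl DNA beacon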
# Starred values were filed as active, the others as inactive; · = no result shown. Compounds with a hit are over-represented: about 1.9% of the library has one in this group of screens.
SMILES,CSN inh,STEP inh,DNMT1 inh,SUMO1 PPI mod,LMPTP inh,Scp1 inh,DNMT1 confirm,DNMT1 interf,others
COCCn1c(C)cc(C(=O)CSc2nnnn2C2CCCC2)c1C,5,2,-6,-3,0,-8,·,·,
CCOC(=O)c1c(NC(=O)c2cc(-c3ccc(Cl)s3)nc3ccccc23)sc(C(N)=O)c1C,16,6,56*,2,21,9,13,-1,
CCOC(Cn1c(SCc2cc(C(C)=O)ccc2OC)nc2ccccc2c1=O)OCC,1,-2,24,-7,-1,-2,·,·,
O=C1COc2ccc(C(=O)COC(=O)/C=C/c3ccc(Br)o3)cc2N1,58,30,100*,81*,71*,81*,27,-4,DNMT1 interf DR=>99
Nc1c(OS(=O)(=O)c2ccccc2)cccc1OS(=O)(=O)c1ccccc1,-2,-4,14,5,-1,·,·,·,
CN(C(=O)COC(=O)CNC(=O)c1ccc2ccccc2c1)c1c(N)n(Cc2ccccc2)c(=O)[nH]c1=O,1,0,0,-9,0,-8,·,·,
Cc1ccsc1C(=O)C1CCCN(Cc2cccn2-c2ccc(Cl)cn2)C1 (stereo not drawn),3,3,113*,-1,1,26,1,-2,
COCCN1C(=O)/C(=C2/C(=O)N(CC(=O)Nc3ccccc3Cl)c3ccccc32)SC1=S,4,8,-2,-7,5,-5,·,·,
C=CCn1c(N)c(C(=O)OCCC)c2nc3ccccc3nc21,2,3,60*,16,14,-7,-1,-2,
CC(C)CC(=O)Nc1ccc(C(=O)CN2C(=O)NC3(CCOc4ccccc43)C2=O)cc1 (stereo not drawn),-5,-2,0,0,0,0,·,·,
CCOC(=O)c1ccc(NC(=S)N(CCCN2CCCC(C)C2)Cc2ccco2)cc1 (stereo not drawn),-2,-2,2,4,-3,-8,·,·,
O=C(c1cccc(-c2ccccc2F)c1)N1CC[C@@H](N2CCC(O)CC2)[C@H](O)C1,-3,-2,-2,5,0,7,·,·,
CCOC(=O)c1sc(/S(C)=N\S(=O)(=O)c2cccc(Cl)c2)c2c1CCC=C2 (stereo not drawn),0,2,-6,-12,-1,1,·,·,
Cc1nc(NC(=O)c2ccco2)sc1-c1csc(Nc2ccc(Cl)cc2Cl)n1,6,0,63*,12,3,-11,3,6,
NS(=O)(=O)c1ccc(NC(=O)c2cccc(N3C(=O)c4ccccc4C3=O)c2)cc1,33,38,55*,94*,38,6,8,2,
CC(=O)c1c(C)[nH]c(C(=O)CSc2ncnc3sc(-c4ccccc4)cc23)c1C,2,1,53*,-1,1,-4,0,1,
CN(C)CCN(C(=O)/C=C/c1cccs1)c1nc2c(F)cc(F)cc2s1,30,-4,58*,1,0,1,3,2,
COc1cc(C=NNc2ccccc2[N+](=O)[O-])cc(OC)c1OC,0,2,53*,-15,1,·,3,0,
CCOC(=O)C1(C)CCCN(C(=O)c2ccccc2OC(F)(F)F)C1 (stereo not drawn),3,-6,14,5,0,·,·,·,
COC(=O)c1ccc(CSc2nc3scc(-c4cccs4)c3c(=O)[nH]2)o1,24,4,80*,14,2,-5,7,1,
CCC1(C)COC(C)(CC(=O)NNC(=O)Nc2ccccc2)OC1 (stereo not drawn),-6,-1,81*,2,-1,-4,3,2,
O=C(Nc1ccc(S(=O)(=O)N2CCOCC2)cc1)c1ccc(CN2CCc3ccccc3C2)cc1,·,·,·,·,·,-3,·,·,
CCSc1nnc(NC(=O)C2Cc3ccccc3CN2C(=O)c2ccco2)s1 (stereo not drawn),13,1,53*,20,3,-2,4,0,
O=C(NCc1cccc(C(F)(F)F)c1)c1csc([C@H]2C[C@H](O)[C@@H](CO)O2)n1,-1,-2,-4,1,-2,·,·,·,
O=C(CCCOc1ccc(Cl)cc1Cl)NNC(=O)c1ccc(NC(=O)c2ccccc2)cc1,22,6,73*,0,69*,41,0,-2,
SMILES,CSN inh,STEP inh,DNMT1 inh,SUMO1 PPI mod,LMPTP inh,Scp1 inh,DNMT1 confirm,DNMT1 interf,others
CN(C)CCCNc1nc(-c2ccccc2)nc2ccccc12,3,1,-6,-23,28,-4,·,·,
Cc1ccc(S(=O)(=O)N(C)c2ccc(OC(C)C(=O)N(C)c3ccccc3)cc2)cc1 (stereo not drawn),-2,1,79*,-2,1,-10,0,4,
Cc1cc(=O)oc2cc(NC(=O)c3cccc(Br)c3)ccc12,5,26,51*,-5,27,49,2,0,
C[C@H](CO)N1C[C@H](C)[C@@H](CN(C)C(=O)Nc2ccc3c(c2)OCO3)Oc2c(NC(=O)C3CC3)cccc2C1=O,4,1,2,-1,0,-2,·,·,
COc1cc(/C=C2/SC(=O)NC2=O)ccc1OC(=O)c1ccco1,0,0,5,0,-1,-7,·,·,
C=CCn1c(C)cc(-c2csc(NC(=O)C3CCN(c4ncnc5sc(C)c(C)c45)CC3)n2)c1C,8,1,65*,-1,1,6,3,-7,
CN(Cc1ccccc1)C(=O)CCC1CCN(S(C)(=O)=O)CC1,0,0,3,-3,-1,-3,·,·,
COc1cc(OCc2ccccc2)c(C(=O)/C=C/c2ccc3c(c2)OCO3)c(OC)c1OC,2,1,3,-11,4,-20,·,·,
CN1CCN(c2ccccc2NC(=O)c2ccc(-c3ccccc3[N+](=O)[O-])o2)CC1,3,0,-8,-15,2,-7,·,·,
Cc1ccc(NC(=O)CN(C)S(=O)(=O)c2ccc3[nH]c(=O)oc3c2)c(C)c1,14,1,8,-3,1,1,·,·,
CN(CC(=O)Nc1cc(S(=O)(=O)N2CCCC2)ccc1Cl)Cc1nc2ccccc2c(=O)[nH]1,0,0,3,-1,-1,0,·,·,
N/C(CSc1ccc(Cl)cc1)=N\S(=O)(=O)c1ccc(Cl)cc1,0,-3,73*,4,1,-13,6,3,
COC(=O)c1ccc(NC(=O)CCN2CCN(CCC(=O)Nc3ccc(C(=O)OC)cc3)CC2)cc1,-3,9,-2,14,-2,-6,·,·,
